Results: ChEMBL document CHEMBL4138313 (J Med Chem, 2018)

Experiments:
Assay type in all cases: cell-based
[1] = target: Poly [ADP-ribose] polymerase 1 (Homo sapiens, UniProt P09874); experiment: Binding affinity to PARP1 in human OVCAR8 cells assessed as reduction in [125I]-KX1 binding by gamma counting analysis
MEF [2] = experiment: Cytotoxicity against mouse wild type MEF cells assessed as reduction in cell viability after 4 to 7 days by cell-titer glo assay
MEF [3] = experiment: Cytotoxicity against mouse PARP1 deficient MEF cells assessed as reduction in cell viability at 0.016 to 100 uM after 4 to 7 days by cell-titer glo assay
How it was run: (§1)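 Cells kept at 37 °C, 5% CO2, 15% O2 in RPMI 1640 with 10% FBS and 1% penicillin/streptomycin. Seeded at 1,000 cells/well and dosed 24 h later at 100–0.016 µM. Exposure lasted 4–7 days, then viability was read by CellTiter Glo luminescence. Signal was normalized to percent survival against the mean of vehicle controls. Three repeat experiments.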

MEF [4] = experiment: Cytotoxicity against mouse PARP2 deficient MEF cells expressing PARP1 assessed as reduction in cell viability after 4 to 7 days by cell-titer glo assay
OVCAR-8 = experiment: Cytotoxicity against human OVCAR8 cells assessed as cell survival at 10 uM after 4 to 7 days by cell-titer glo assay; details: ovcar-8, 10 µM
MEF [5] = experiment: Cytotoxicity against mouse PARP1 deficient MEF cells assessed as reduction in cell viability after 4 to 7 days by cell-titer glo assay
MEF [6] = experiment: Cytotoxicity against mouse wild type MEF cells assessed as reduction in cell viability at 0.016 to 100 uM after 4 to 7 days by cell-titer glo assay; how it was run: as §1
MEF [7] = experiment: Cytotoxicity against mouse PARP2 deficient MEF cells expressing PARP1 assessed as reduction in cell viability at 0.016 to 100 uM after 4 to 7 days by cell-titer glo assay; how it was run: as §1

Poly [ADP-ribose] polymerase 1, sequence (P09874 whole entry): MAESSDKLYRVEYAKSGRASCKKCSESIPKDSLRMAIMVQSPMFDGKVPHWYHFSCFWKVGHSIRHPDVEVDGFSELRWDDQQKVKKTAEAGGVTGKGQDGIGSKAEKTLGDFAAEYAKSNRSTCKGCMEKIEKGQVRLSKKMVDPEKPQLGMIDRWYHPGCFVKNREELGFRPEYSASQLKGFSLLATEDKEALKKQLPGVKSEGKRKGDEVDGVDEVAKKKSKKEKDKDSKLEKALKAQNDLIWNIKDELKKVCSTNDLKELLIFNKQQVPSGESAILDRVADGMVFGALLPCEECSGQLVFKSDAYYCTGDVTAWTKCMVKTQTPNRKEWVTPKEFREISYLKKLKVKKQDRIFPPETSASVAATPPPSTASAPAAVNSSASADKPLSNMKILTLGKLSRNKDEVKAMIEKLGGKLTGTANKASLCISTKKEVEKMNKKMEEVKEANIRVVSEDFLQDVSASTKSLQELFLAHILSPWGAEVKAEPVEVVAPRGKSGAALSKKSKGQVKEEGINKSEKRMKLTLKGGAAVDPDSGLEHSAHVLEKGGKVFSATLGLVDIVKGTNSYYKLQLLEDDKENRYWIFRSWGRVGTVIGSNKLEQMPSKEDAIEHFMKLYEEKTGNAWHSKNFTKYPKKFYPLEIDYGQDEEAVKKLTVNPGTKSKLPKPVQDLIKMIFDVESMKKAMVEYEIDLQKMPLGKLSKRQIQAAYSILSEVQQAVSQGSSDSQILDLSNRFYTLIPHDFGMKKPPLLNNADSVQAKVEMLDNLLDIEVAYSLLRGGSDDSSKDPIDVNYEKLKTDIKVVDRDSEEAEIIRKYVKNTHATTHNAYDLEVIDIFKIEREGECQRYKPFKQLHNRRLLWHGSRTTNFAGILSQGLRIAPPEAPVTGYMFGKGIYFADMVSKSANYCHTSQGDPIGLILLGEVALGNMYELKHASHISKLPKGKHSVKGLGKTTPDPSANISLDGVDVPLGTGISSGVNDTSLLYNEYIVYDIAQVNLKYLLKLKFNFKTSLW

With `O=C(c1cc(Cc2n[nH]c(=O)c3ccccc23)ccc1F)N1CCC2(CCC2)C1` as the compound, how does the IC50 [1] read?
The IC50 was 0.0324 µM.

What about the EC50 (MEF [2]) of the same compound?
The EC50 was 45.2 µM.

What about the Activity (MEF [3]) of the same compound?
Its Activity is < 50%.

And the EC50 (MEF [4])?
Its EC50 is 54.7 µM.

With `O=C(c1cc(Cc2n[nH]c(=O)c3ccccc23)ccc1F)N1CCC2(CC1)CCN(C(=O)C1CC1)CC2` as the compound, how does the Activity (OVCAR-8) read?
The Activity was “Non-Toxic”.

What about the EC50 (MEF [2]) of the same compound?
The EC50 was 24.8 µM.

And the EC50 (MEF [5])?
Its EC50 is 49.7 µM.

And the EC50 (MEF [4])?
The EC50 was 21.6 µM.

What does the source list for `O=C(C1CC1)N1CC2(CCN2C(=O)c2cc(Cc3n[nH]c(=O)c4ccccc34)ccc2F)C1`?
IC50 [1]: 0.13 µM; EC50 (MEF [2]): 53.2 µM; Activity (MEF [3]): < 50%; EC50 (MEF [4]): 46.7 µM

Which IC50 [1] does the source give for `O=C(c1cc(Cc2n[nH]c(=O)c3ccccc23)ccc1F)N1CCC2(CCN(C(=O)C3CC3)C2)C1` (configuration not stated) here?
The IC50 was 2.59 µM.

And the Activity (MEF [6])?
The Activity was < 50%.

What about the Activity (MEF [3]) of the same compound?
The Activity was < 50%.

And the EC50 (MEF [4])?
Its EC50 is 70.9 µM.

`O=C(c1cc(Cc2n[nH]c(=O)c3ccccc23)ccc1F)N1CCC2(CCN(C(=O)C3CC3)CC2)C1` was tested. Which IC50 [1] did it give?
The IC50 was 0.225 µM.

And the EC50 (MEF [2])?
Its EC50 is 41.6 µM.

And the Activity (MEF [3])?
Its Activity is < 50%.

And the EC50 (MEF [4])?
The EC50 was 61 µM.

With `O=C(c1cc(Cc2n[nH]c(=O)c3ccccc23)ccc1F)N1CCC2(CNC2)C1` as the compound, how does the IC50 [1] read?
Its IC50 is 1.24 µM.

And the Activity (MEF [6])?
Its Activity is < 50%.

And the Activity (MEF [3])?
Its Activity is < 50%.

And the Activity (MEF [7])?
Its Activity is < 50%.

With `COC1CCN(C(=O)c2cc(Cc3n[nH]c(=O)c4ccccc34)ccc2F)CC1` [AZD2461] as the compound, how does the IC50 [1] read?
The IC50 was 0.0017 µM.

How did the IC50 [1] turn out when `O=C(c1cc(Cc2n[nH]c(=O)c3ccccc23)ccc1F)N1CC2(CCNCC2)C1` was run?
Its IC50 is 1.42 µM.

What about the Activity (MEF [6]) of the same compound?
Its Activity is < 50%.

And the Activity (MEF [3])?
Its Activity is < 50%.

What about the EC50 (MEF [4]) of the same compound?
The EC50 was 68.5 µM.

How did the IC50 [1] turn out when `O=C(c1cc(Cc2n[nH]c(=O)c3ccccc23)ccc1F)N1CCC2(CCCCC2)CC1` was run?
Its IC50 is 0.0571 µM.

And the EC50 (MEF [2])?
Its EC50 is 41.3 µM.

What about the Activity (MEF [3]) of the same compound?
Its Activity is < 50%.

What about the EC50 (MEF [4]) of the same compound?
The EC50 was 41.3 µM.

What does the source list for `CC(C)(C)OC(=O)N1CC2(CCN(C(=O)c3cc(Cc4n[nH]c(=O)c5ccccc45)ccc3F)C2)C1`?
EC50 (MEF [2]): 29.2 µM; Activity (MEF [3]): < 50%; EC50 (MEF [4]): 31.8 µM

For `O=C(c1cc(Cc2n[nH]c(=O)c3ccccc23)ccc1F)N1CC2(CCC2)C1`, which IC50 [1] is on record?
The IC50 was 0.0339 µM.

What about the Activity (OVCAR-8) of the same compound?
The Activity was “Non-Toxic”.

What about the EC50 (MEF [2]) of the same compound?
The EC50 was 48.3 µM.

What about the Activity (MEF [3]) of the same compound?
Its Activity is < 50%.

And the EC50 (MEF [4])?
The EC50 was 49 µM.

`O=C(C1CC1)N1CCC2(CC1)CCN2C(=O)c1cc(Cc2n[nH]c(=O)c3ccccc23)ccc1F` was tested. Which IC50 [1] did it give?
The IC50 was 0.431 µM.

What about the EC50 (MEF [2]) of the same compound?
The EC50 was 47.5 µM.

What about the Activity (MEF [3]) of the same compound?
The Activity was < 50%.

What about the EC50 (MEF [4]) of the same compound?
Its EC50 is 44.4 µM.

What does the source list for `O=C(c1cc(Cc2n[nH]c(=O)c3ccccc23)ccc1F)N1CCC2(CCCCC2)C1`?
IC50 [1]: 0.141 µM; EC50 (MEF [2]): 42.7 µM; EC50 (MEF [5]): 51.6 µM; EC50 (MEF [4]): 46.8 µM

How did the IC50 [1] turn out when `CC(C)(C)OC(=O)N1CCC2(CC1)CCN2C(=O)c1cc(Cc2n[nH]c(=O)c3ccccc23)ccc1F` was run?
The IC50 was 2.97 µM.

What about the EC50 (MEF [2]) of the same compound?
Its EC50 is 23.3 µM.

And the Activity (MEF [3])?
The Activity was < 50%.

What about the EC50 (MEF [4]) of the same compound?
Its EC50 is 33.2 µM.

`O=C(c1cc(Cc2n[nH]c(=O)c3ccccc23)ccc1F)N1CC2(CCN(C(=O)C3CC3)CC2)C1` was tested. Which IC50 [1] did it give?
The IC50 was 0.1 µM.

What about the EC50 (MEF [2]) of the same compound?
Its EC50 is 49.3 µM.

What about the Activity (MEF [3]) of the same compound?
Its Activity is < 50%.

What about the EC50 (MEF [4]) of the same compound?
The EC50 was 57.2 µM.

For `CC(C)(C)OC(=O)N1CC2(C1)CN(C(=O)c1cc(Cc3n[nH]c(=O)c4ccccc34)ccc1F)C2`, which EC50 (MEF [2]) is on record?
The EC50 was 31.1 µM.

What about the Activity (MEF [3]) of the same compound?
Its Activity is < 50%.

What about the EC50 (MEF [4]) of the same compound?
The EC50 was 24.7 µM.

What does the source list for `CC(C)(C)OC(=O)N1CC2(CCN2C(=O)c2cc(Cc3n[nH]c(=O)c4ccccc34)ccc2F)C1`?
IC50 [1]: 0.877 µM; EC50 (MEF [2]): 42.9 µM; Activity (MEF [3]): < 50%; EC50 (MEF [4]): 35.8 µM

Which Activity (MEF [6]) does the source give for `O=C(c1cc(Cc2n[nH]c(=O)c3ccccc23)ccc1F)N1CCC12CCNCC2` here?
The Activity was < 50%.

What about the Activity (MEF [3]) of the same compound?
The Activity was < 50%.

And the EC50 (MEF [4])?
The EC50 was 106 µM.

What does the source list for `O=C(c1cc(Cc2n[nH]c(=O)c3ccccc23)ccc1F)N1CC2(COC2)C1`?
EC50 (MEF [2]): 52.2 µM; Activity (MEF [3]): < 50%; EC50 (MEF [4]): 53.3 µM

Which results are given for `O=C(c1cc(Cc2n[nH]c(=O)c3ccccc23)ccc1F)N1CCC12CNC2`?
IC50 [1]: 0.526 µM; Activity (MEF [6]): < 50%; Activity (MEF [3]): < 50%; Activity (MEF [7]): < 50%

What does the source list for `O=C(c1cc(Cc2n[nH]c(=O)c3ccccc23)ccc1F)N1CCC2(CCNCC2)CC1`?
IC50 [1]: 0.234 µM; Activity (MEF [6]): < 50%; Activity (MEF [3]): < 50%; EC50 (MEF [4]): 59.7 µM

Which results are given for `O=C(c1cc(Cc2n[nH]c(=O)c3ccccc23)ccc1F)N1CCC2(C1)CN(C(=O)C1CC1)C2`?
IC50 [1]: 2.54 µM; Activity (MEF [6]): < 50%; Activity (MEF [3]): < 50%; EC50 (MEF [4]): 61.8 µM

How did the IC50 [1] turn out when `O=C(c1cc(Cc2n[nH]c(=O)c3ccccc23)ccc1F)N1CC2(CCCCC2)C1` was run?
The IC50 was 0.0654 µM.

What about the Activity (OVCAR-8) of the same compound?
The Activity was “Non-Toxic”.

And the EC50 (MEF [2])?
Its EC50 is 25.6 µM.

What about the EC50 (MEF [5]) of the same compound?
Its EC50 is 48.3 µM.

What about the EC50 (MEF [4]) of the same compound?
Its EC50 is 39.9 µM.

`O=C(c1cc(Cc2n[nH]c(=O)c3ccccc23)ccc1F)N1CCC12CCC2` was tested. Which IC50 [1] did it give?
The IC50 was 0.0365 µM.

And the EC50 (MEF [2])?
The EC50 was 48 µM.

What about the Activity (MEF [3]) of the same compound?
Its Activity is < 50%.

And the EC50 (MEF [4])?
Its EC50 is 58.3 µM.

How did the IC50 [1] turn out when `O=C(c1cc(Cc2n[nH]c(=O)c3ccccc23)ccc1F)N1CCC12CCCCC2` was run?
The IC50 was 0.284 µM.

And the EC50 (MEF [2])?
Its EC50 is 32.6 µM.

What about the Activity (MEF [3]) of the same compound?
The Activity was < 50%.

And the EC50 (MEF [4])?
The EC50 was 78.8 µM.

With `O=C(c1cc(Cc2n[nH]c(=O)c3ccccc23)ccc1F)N1CC2(CNC2)C1` as the compound, how does the IC50 [1] read?
Its IC50 is 2.39 µM.

And the Activity (MEF [6])?
The Activity was < 50%.

And the Activity (MEF [3])?
The Activity was < 50%.

What about the Activity (MEF [7]) of the same compound?
The Activity was < 50%.

`O=C(c1cc(Cc2n[nH]c(=O)c3ccccc23)ccc1F)N1CCC2(CCNCC2)C1` was tested. Which IC50 [1] did it give?
Its IC50 is 3.88 µM.

And the Activity (MEF [6])?
Its Activity is < 50%.

And the Activity (MEF [3])?
Its Activity is < 50%.

What about the Activity (MEF [7]) of the same compound?
Its Activity is < 50%.

How did the IC50 [1] turn out when `O=C(c1cc(Cc2n[nH]c(=O)c3ccccc23)ccc1F)N1CCC2(CCNC2)C1` (configuration not stated) was run?
The IC50 was 1.12 µM.

What about the Activity (MEF [6]) of the same compound?
The Activity was < 50%.

And the Activity (MEF [3])?
The Activity was < 50%.

How did the IC50 [1] turn out when `O=C(c1cc(Cc2n[nH]c(=O)c3ccccc23)ccc1F)N1CCC2(CCCC2)C1` was run?
The IC50 was 0.0514 µM.

What about the EC50 (MEF [2]) of the same compound?
The EC50 was 31.7 µM.

And the EC50 (MEF [4])?
Its EC50 is 55.5 µM.

`CC(C)(C)OC(=O)N1CCC2(CC1)CN(C(=O)c1cc(Cc3n[nH]c(=O)c4ccccc34)ccc1F)C2` was tested. Which EC50 (MEF [2]) did it give?
Its EC50 is 23.4 µM.

And the EC50 (MEF [5])?
Its EC50 is 49.2 µM.

What about the EC50 (MEF [4]) of the same compound?
Its EC50 is 41.5 µM.
